Here are results for nine molecules from PMC7164687 (Antiviral research, 2020).

Series [1] can be described thus: Cytotoxicity assay in PXB cells. In kind it is cell-based. The settings on record: human.
The test system of a further series is HIV-1LAI. Nature of the series: microbe, parasite or virus in culture. Format: cell-based. Particulars: Human immunodeficiency virus 1, MT2, 168 h, read-out: IC50 against HIV-1LAI.
A further series concerns PXB cells. Nature of the series: Cytotoxicity assay in PXB cells. Particulars: read-out: CC50 in PXB cells; PXB cells, continuous exposure; mean ± 1 S.D. Format: cell-based.
Another series deals with HBVETV^R. Nature of the series: HBVETV^R viremia in infected human-liver-chimeric mice. Particulars: for reduction of HBVETV^R viremia, day 14: 14 days, average reduction by day 14; for block of HBVETV^R viremia: once-daily peroral 1 mg/kg/day over 14 days, abstract. In kind it is in vivo. In short, it runs like this:
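uPA/SCID mice with livers repopulated by human hepatocytes, infected with recombinant ETV-resistant HBV clone (L180M/S202G/M204V). Dosing began 7–14 weeks after inoculation: test compound, ETV or saline given intragastrically at 1 mg/kg once daily for 14 days, n=2–4 per group. Serum HBV-DNA (S gene) measured by real-time PCR. Change from day 0 compared by repeated-measures ANOVA, two-tailed, uncorrected.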

In the next series the test system is HBVWT^D. Nature of the series: microbe, parasite or virus in culture. Format: cell-based. The settings on record: Hepatitis B virus, HepG2.2.15, read-out: anti-HBV activity IC50.
Another series deals with HBVWT^Ce. Nature of the series: HBVWT^Ce viremia in infected human-liver-chimeric mice. Format: in vivo. Particulars: for reduction of HBVWT^Ce DNA (viremia), day 14: 14 days, average reduction by day 14.
The format of series [2] is in vivo, human-liver-chimeric mice. The settings on record: 1 mg/kg/day oral, 14 days, HBV-infected mice.
The subject of series [3] is human DNA polymerases, α, β, and γ. The settings on record: ref Nakata et al., 2007; cited from earlier work.
Where [4] appears, read: 1 mg/kg/day oral, average reduction by 3 days after start.
The mark [5] stands for this setting: CC50 in PXB cells, PXB cells, continuous exposure, mean ± 1 S.D.

Where a name gives a salt, the structure may show the parent alone.

In the case of `CC(C)OC(=O)[C@H](C)N[P@](=O)(CO[C@H](C)Cn1cnc2c(N)ncnc21)Oc1ccccc1` [TAF, tenofovir alafenamide], in series [1], half-maximal cytotoxicity (CC50) was put at 5700 ± 1900 nM. In addition, the IC50 (as a rule, the concentration at which inhibition is half-maximal) in the series with HIV-1LAI is 4 ± 2 nM.

Consider `N#C[C@]1(CO)O[C@@H](n2cc(F)c3c(N)ncnc32)C[C@@H]1O` [CdFA, 4’-C-cyano-7-deaza-7-fluoro-2’-deoxyadenosine], for which the CC50 (as a rule, the concentration that lowers cell viability or growth by half) in the series with PXB cells was 55900 ± 5700 nM. The IC50 is 880 ± 10 nM in the series with HIV-1LAI and about 26 nM with HBVWT^D. Further, the “reduction of HBVETV^R viremia, day 14” value in the series with HBVETV^R (1 mg/kg/day oral) was 1.2 log10 copies/mL. Further, the “reduction of HBVETV^R viremia, day 3” value in the series on HBVETV^R (setting [4]) came out at 0.6 log10 copies/mL. The “block of HBVETV^R viremia” value in the series with HBVETV^R came to 1.2 logs. The “reduction of HBVWT^Ce DNA (viremia), day 14” value in the series on HBVWT^Ce (1 mg/kg/day oral) is listed as 0.7 log10 copies/mL. For the same molecule, the “reduction of HBVWT^Ce DNA (viremia), day 3” value with HBVWT^Ce (setting [4]) is reported as 0.5 log10 copies/mL. The “block of HBVWT viremia” value in the series with HBVWT^Ce (once-daily peroral 1 mg/kg/day over 14 days, abstract) worked out at 0.7 logs.

In the case of `C=C1[C@H](CO)[C@@H](O)C[C@@H]1n1cnc2c(=O)[nH]c(N)nc21` [ETV, entecavir], in series [1] (setting [5]), the midpoint of cytotoxicity, the CC50, lay at 252000 ± 37500 nM. Moreover, the IC50 in the series with HIV-1LAI was 1000 ± 400 nM. Also, in series [2], the “changes in serum human albumin levels” value is on record as “no significant differences”. For the same molecule, the “reduction of HBVETV^R viremia, day 14” value in the series on HBVETV^R (1 mg/kg/day oral) is given as 0.5 log10 copies/mL. Moreover, the “block of HBVETV^R viremia” value in the series on HBVETV^R is recorded as “only slightly suppressed”. The “reduction of HBVWT^Ce DNA (viremia), day 14” value in the series with HBVWT^Ce (1 mg/kg/day oral) is recorded as 2.2 log10 copies/mL.

In turn, `N#C[C@]1(CO)O[C@@H](n2cnc3c(N)ncnc32)C[C@@H]1O` [CdA, 4’-C-cyano-2’-deoxyadenosine] yielded a cytotoxic concentration (CC50) in series [1] (setting [5]) of 5400 ± 1500 nM. For the same molecule, in the series with HIV-1LAI, the IC50 amounted to 94 ± 4 nM.

For `Nc1ccn([C@@H]2CS[C@H](CO)O2)c(=O)n1` [3TC, lamivudine], the CC50 in series [1] (setting [5]) is over 100000 nM. Further, in the series on HIV-1LAI, the IC50 came out at 660 ± 150 nM.

`C#C[C@]1(CO)O[C@@H](n2cnc3c(N)nc(F)nc32)C[C@@H]1O` [EFdA, 4’-ethynyl-2-fluoro-2’-deoxyadenosine]: the “inhibition of the activity of human DNA polymerases α, β, and γ” value in series [3] is “little inhibition”.

Regarding `CC(C)(C)C(=O)OCOP(=O)(COCCn1cnc2c(N)ncnc21)OCOC(=O)C(C)(C)C` [ADV, adefovir dipivoxil], the CC50 in series [1] (setting [5]) came out at 71500 ± 19300 nM. Also, the IC50 in the series on HIV-1LAI turned out to be 660 ± 200 nM.

`N#C[C@]1(CO)O[C@@H](n2cnc3c(=O)[nH]c(N)nc32)C[C@@H]1O` [CdG, 4’-C-cyano-2’-deoxyguanosine] registered a CC50 in series [1] (setting [5]) of 370 ± 30 nM. The IC50 in the series with HIV-1LAI is 0.6 ± 0.1 nM.

As to `CC(C)OC(=O)OCOP(=O)(CO[C@H](C)Cn1cnc2c(N)ncnc21)OCOC(=O)OC(C)C` [TDF, tenofovir disoproxil fumarate], it took 33400 ± 10900 nM to reach half-maximal cytotoxicity in series [1] (PXB cells) (CC50). In the series with HIV-1LAI, the IC50 was found to be 30 ± 10 nM.
